Assay results reported in BindingDB's records for doi:10.1021/acs.jmedchem.9b01547 (University of Oxford, 2020).

What was measured:
[1] = target: T1, Utrophin (Homo sapiens, UniProt P46939); assay: Activation of human utrophin-1 in mouse mdx myoblasts by H2K-mdx utrnA-luc assay
Procedure, shortened: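 Firefly luciferase reporter gene assay in H2K-mdx utrnA-luc cells (mouse mdx myoblasts carrying a human muscle-specific utrophin A promoter). EC50 from non-linear regression curve fit of 2 biological replicates, 3 technical replicates each.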

[2] = target: T1, Utrophin; assay: Activation of human utrophin-1 in iDMD cells by HTRF assay
Procedure, shortened: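 HTRF quantification of human utrophin protein in lysates of treated iDMD cells, read at 620 and 665 nm emission; top concentration 10 μM. EC50 by non-linear regression curve fit from 2 biological replicates, each with 3 technical replicates.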

T1 sequence (P46939 whole entry): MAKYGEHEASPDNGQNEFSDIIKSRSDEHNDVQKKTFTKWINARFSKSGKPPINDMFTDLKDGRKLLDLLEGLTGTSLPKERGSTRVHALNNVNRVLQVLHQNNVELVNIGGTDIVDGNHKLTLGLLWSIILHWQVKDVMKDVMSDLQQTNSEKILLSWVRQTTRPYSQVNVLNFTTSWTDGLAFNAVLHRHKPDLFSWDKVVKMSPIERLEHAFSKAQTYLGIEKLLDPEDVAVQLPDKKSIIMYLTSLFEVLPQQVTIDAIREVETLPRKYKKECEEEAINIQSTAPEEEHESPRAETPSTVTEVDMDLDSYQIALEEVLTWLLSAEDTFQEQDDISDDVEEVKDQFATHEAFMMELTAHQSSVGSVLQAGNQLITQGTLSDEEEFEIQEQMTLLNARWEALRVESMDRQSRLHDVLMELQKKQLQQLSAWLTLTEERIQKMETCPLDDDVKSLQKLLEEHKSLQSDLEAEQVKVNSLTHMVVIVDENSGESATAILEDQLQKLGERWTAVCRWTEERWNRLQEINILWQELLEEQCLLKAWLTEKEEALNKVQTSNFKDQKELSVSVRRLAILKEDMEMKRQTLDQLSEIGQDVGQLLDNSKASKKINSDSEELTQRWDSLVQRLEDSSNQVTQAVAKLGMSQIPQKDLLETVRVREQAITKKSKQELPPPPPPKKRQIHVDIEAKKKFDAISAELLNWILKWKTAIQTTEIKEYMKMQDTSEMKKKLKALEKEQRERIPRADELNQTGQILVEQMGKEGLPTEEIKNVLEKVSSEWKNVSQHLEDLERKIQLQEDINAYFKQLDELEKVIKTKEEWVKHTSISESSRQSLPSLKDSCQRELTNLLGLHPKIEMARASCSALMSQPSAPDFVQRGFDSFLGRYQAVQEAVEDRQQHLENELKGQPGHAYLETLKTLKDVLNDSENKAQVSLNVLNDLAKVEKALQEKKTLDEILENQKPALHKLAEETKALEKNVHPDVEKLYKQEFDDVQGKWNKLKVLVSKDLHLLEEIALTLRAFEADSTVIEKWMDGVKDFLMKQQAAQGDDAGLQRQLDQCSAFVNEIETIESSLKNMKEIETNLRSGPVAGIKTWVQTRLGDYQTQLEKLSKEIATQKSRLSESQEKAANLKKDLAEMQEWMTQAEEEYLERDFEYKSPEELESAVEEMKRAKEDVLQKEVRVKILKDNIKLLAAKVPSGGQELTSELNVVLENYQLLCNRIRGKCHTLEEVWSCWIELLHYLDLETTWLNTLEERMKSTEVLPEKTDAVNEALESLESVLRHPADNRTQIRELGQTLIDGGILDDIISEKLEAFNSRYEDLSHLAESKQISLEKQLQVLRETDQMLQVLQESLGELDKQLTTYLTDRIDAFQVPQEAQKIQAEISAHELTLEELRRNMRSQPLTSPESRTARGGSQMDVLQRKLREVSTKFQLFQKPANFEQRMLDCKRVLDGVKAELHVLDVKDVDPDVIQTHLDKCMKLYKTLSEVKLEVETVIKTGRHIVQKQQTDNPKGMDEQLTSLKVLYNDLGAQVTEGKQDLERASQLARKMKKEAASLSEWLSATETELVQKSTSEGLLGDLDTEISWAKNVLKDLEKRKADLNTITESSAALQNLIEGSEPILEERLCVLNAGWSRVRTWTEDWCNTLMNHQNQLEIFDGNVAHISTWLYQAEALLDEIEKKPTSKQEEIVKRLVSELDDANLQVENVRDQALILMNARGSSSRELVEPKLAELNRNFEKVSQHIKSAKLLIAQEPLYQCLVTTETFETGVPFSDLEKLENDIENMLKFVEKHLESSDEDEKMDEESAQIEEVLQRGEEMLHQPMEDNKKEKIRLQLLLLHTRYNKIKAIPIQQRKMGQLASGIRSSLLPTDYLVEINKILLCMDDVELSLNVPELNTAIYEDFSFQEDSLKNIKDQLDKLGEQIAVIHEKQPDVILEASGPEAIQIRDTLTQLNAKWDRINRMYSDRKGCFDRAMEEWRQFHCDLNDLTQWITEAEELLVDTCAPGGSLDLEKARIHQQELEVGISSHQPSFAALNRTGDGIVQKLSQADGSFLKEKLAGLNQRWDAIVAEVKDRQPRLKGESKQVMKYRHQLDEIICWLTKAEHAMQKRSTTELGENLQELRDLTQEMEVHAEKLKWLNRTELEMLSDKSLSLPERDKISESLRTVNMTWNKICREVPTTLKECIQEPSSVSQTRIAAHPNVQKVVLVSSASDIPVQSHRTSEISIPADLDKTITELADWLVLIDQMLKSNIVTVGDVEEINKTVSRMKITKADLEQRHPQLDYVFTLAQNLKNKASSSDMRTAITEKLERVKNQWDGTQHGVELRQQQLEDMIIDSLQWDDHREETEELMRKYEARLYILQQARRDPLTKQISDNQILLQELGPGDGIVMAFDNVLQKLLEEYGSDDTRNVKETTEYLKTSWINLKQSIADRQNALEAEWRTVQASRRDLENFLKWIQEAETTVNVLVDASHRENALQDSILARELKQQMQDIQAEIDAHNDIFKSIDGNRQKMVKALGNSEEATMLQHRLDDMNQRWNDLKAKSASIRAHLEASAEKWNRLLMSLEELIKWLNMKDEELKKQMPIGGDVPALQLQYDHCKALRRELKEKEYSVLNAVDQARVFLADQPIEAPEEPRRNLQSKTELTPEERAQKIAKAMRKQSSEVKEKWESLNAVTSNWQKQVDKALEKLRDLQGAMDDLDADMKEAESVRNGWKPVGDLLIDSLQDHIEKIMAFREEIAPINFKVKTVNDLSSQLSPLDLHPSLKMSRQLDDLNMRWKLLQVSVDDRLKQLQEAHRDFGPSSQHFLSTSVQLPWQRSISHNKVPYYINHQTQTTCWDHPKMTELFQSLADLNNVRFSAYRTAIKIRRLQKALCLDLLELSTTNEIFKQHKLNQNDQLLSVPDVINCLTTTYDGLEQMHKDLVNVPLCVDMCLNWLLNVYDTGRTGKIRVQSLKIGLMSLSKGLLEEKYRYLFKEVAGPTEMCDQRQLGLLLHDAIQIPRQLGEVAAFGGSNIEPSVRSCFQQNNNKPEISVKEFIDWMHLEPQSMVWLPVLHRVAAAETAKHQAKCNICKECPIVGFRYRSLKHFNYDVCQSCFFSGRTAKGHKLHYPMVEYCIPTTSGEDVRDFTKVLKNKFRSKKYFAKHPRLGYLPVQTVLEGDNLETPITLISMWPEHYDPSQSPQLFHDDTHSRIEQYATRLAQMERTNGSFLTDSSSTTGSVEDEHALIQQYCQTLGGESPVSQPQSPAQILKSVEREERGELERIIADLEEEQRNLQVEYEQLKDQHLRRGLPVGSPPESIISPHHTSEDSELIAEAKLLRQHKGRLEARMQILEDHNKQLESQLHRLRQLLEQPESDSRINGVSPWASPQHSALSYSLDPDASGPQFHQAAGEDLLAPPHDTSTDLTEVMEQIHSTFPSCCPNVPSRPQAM

CCS(=O)(=O)c1ccc2oc(-c3ccc4c(c3)C=C[C@H](O)[C@H]4O)nc2c1
EC50 [1]: 370 nM | EC50 [2]: > 10000 nM

CCS(=O)(=O)c1ccc2oc(-c3ccc4c(c3)[C@@H](O)[C@H](O)C=C4)nc2c1
EC50 [1]: 120 nM | EC50 [2]: 8350 nM

CCS(=O)(=O)c1ccc2oc(-c3ccc4ccccc4c3)nc2c1 [BMN 195]
EC50 [1]: 110 nM | EC50 [2]: 1280 nM
